Rows were chosen to be rich in hits. Some 5.8% of all compounds tested hit in one or more screens of this group.
KDM4C inh = inhibitors of human demethylase GASC-1 KDM4C; inhibition, % at 12.5 µM; AID 720574; Q9H3R0; hit rate 0.15% among 96,000; GST-KDM4C 2-372, H3K9me3 peptide, LANCE TR-FRET;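 active means mean replicate inhibition above about 25%, with at least 55% of replicates also reaching it, limit read from the data, passing the limit was not always enough; inconclusive means only one of those two conditions met; inactive means neither condition met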
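material = GST-tagged GASC-1 (JMJD2C) catalytic fragment, aa 2-372 | amount = enzyme final amount 10 nM | medium = HEPES buffer, pH 7.5, plus ascorbate | also added = H3K9me3 peptide substrate, Fe(II), 2-oxoglutarate | dosing = single dose | times = 30 min demethylation and 1 h detection at room temperature | detection = LANCE TR-FRET | read-out basis = Fall in 671/618 emission ratio as inhibition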
IDH1 mut inh = IDH1 R132H (human) inhibition; IDH1 R132H reductase, diaphorase/resazurin fluorescence, 60 min; inhibition, % at 10 µM; hit rate 0.18% among 70,000; AID 624101; in the data active means inhibition above about 34%; inconclusive means no clear call, values can overlap the other calls; inactive means below about 11%
Target sequence (O75874 whole entry R132H): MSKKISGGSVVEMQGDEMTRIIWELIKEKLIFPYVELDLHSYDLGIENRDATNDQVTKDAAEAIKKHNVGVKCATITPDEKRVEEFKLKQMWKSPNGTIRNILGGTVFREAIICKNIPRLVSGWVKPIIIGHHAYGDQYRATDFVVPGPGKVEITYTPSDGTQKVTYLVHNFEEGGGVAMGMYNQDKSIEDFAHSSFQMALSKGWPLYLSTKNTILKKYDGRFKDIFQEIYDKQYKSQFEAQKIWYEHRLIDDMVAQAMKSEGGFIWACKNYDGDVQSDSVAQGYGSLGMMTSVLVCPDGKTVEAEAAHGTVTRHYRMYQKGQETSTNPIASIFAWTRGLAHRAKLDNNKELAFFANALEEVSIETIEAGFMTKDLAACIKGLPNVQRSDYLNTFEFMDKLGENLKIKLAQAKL
T cruzi growth-1 = inhibitors of T. cruzi proliferation | T. cruzi beta-gal in NIH3T3, GalScreen luminescence, 90 h | inhibition, % at 8.34 µM | hit rate 5.9% among 77,000 | AID 624255;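 active means mean inhibition above about 93%, with at least 55% of replicates each passing it, limit read from the data, passing the limit was not always enough; inconclusive means only one of those two conditions holds; inactive means neither condition holds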
Pf Dd2 inh = inhibitors of Plasmodium falciparum Dd2 growth; activity change, % at 10 µM; hit rate 2.3% among 94,000; P. falciparum Dd2 growth, SYBR Green, 72 h; hits give low values; in the data active means activity change below about -80%; inconclusive means no clear call, values can overlap the other calls
T cruzi growth-2 = inhibitors of T. cruzi proliferation | hit rate 72% among 5,600 | shares compounds with T cruzi growth-1 | inhibition, % at 8.35 µM | T. cruzi beta-gal in NIH3T3, GalScreen luminescence, 90 h;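 active means mean replicate inhibition above about 95% and at least 55% of replicates individually reaching it, limit read from the data; inconclusive means only one of the two criteria is met; inactive means neither criterion is met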
T cruzi growth-3 = blocks T. cruzi growth in NIH3T3 host cells. shares compounds with T cruzi growth-1. T. cruzi beta-gal in NIH3T3, GalScreen luminescence, 90 h. inhibition, % at 2.09 µM. hit rate 21% among 5,600. AID 651740;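 active means mean inhibition above about 95%, with at least 55% of replicates also reaching it, limit read from the data; inconclusive means meets just one of the two conditions; inactive means meets neither condition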
3T3 cytotox = NIH/3T3 (mouse) viability loss. shares compounds with T cruzi growth-1. NIH/3T3 viability, CellTiter-Glo ATP luminescence, 90 h. cytotoxicity (signal decrease), % at 8.35 µM. hit rate 14% among 5,600. AID 651742;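 active means mean signal decrease across replicates above about 35% based on untreated-well scatter, with enough replicates individually passing, limit read from the data; inconclusive means no rule stated though some were filed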
3T3 cytotox 2 = cytotoxicity in mouse NIH/3T3 fibroblasts; shares compounds with T cruzi growth-1; NIH/3T3 viability, CellTiter-Glo ATP luminescence, 90 h; inhibition, % at 24.9 µM; hit rate 56% among 5,600;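 active means mean loss of cell viability signal at or above a set limit, and enough replicates individually reaching it; inconclusive means meets only the mean limit or only the replicate share; inactive means meets neither condition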
Of the large screens only hits and unclear results are named; the others gave an inactive call (follow-up assays come after a bar, where shown); ! = not confirmed by another sample.

C[C@@H]1CN([C@H](C)CO)C(=O)c2cc(NC(=O)Cc3cn(C)c4ccccc34)ccc2O[C@H]1CN(C)S(=O)(=O)c1ccccc1	none
COc1ccc(CN(C)C[C@H]2Oc3ccc(NS(=O)(=O)c4ccc(C)cc4)cc3CC(=O)N([C@H](C)CO)C[C@H]2C)cc1	T cruzi growth-1 115 | T cruzi growth-2 108 | T cruzi growth-3 inactive | 3T3 cytotox inactive | 3T3 cytotox 2 inconclusive
Cc1ccc(S(=O)(=O)N(C)C[C@@H]2OCCCC[C@H](C)Oc3ccc(NC(=O)Nc4ccccc4)cc3C(=O)N([C@@H](C)CO)C[C@@H]2C)cc1	T cruzi growth-1 108, Pf Dd2 inh -90 | T cruzi growth-2 102 | T cruzi growth-3 inactive | 3T3 cytotox inactive | 3T3 cytotox 2 inactive
COc1ccc(CNC(=O)C[C@@H]2C=C[C@H](NS(=O)(=O)c3cccc(OC)c3)[C@@H](CO)O2)cc1	none (no result: T cruzi growth-1, Pf Dd2 inh)
OC[C@H]1[C@@H](c2ccc(-c3ccc(F)cc3)cc2)[C@H]2CN(CCC(F)(F)F)CCCCN21	T cruzi growth-1 101.6 (no result: IDH1 mut inh) | T cruzi growth-2 103.5 | T cruzi growth-3 inactive | 3T3 cytotox 56.5 | 3T3 cytotox 2 105.1
C[C@H](CO)N1C[C@H](C)[C@H](CN(C)Cc2ccc3c(c2)OCO3)OCCCC[C@H](C)Oc2ccc(NC(=O)Nc3ccc(C(F)(F)F)cc3)cc2C1=O	T cruzi growth-1 inconclusive (no result: IDH1 mut inh) | T cruzi growth-2 104 | T cruzi growth-3 113 | 3T3 cytotox 124 | 3T3 cytotox 2 104
C[C@H]1CN([C@@H](C)CO)C(=O)c2cc(-c3ccc(C#N)cc3)cnc2O[C@@H]1CN(C)C(=O)Nc1ccccc1	none
C[C@@H]1CN([C@H](C)CO)C(=O)c2cc(NC(=O)Nc3cccc4ccccc34)ccc2O[C@@H]1CN(C)Cc1ccc(C(F)(F)F)cc1	T cruzi growth-1 92.0 | T cruzi growth-2 96.8 | T cruzi growth-3 inactive | 3T3 cytotox 47.4 | 3T3 cytotox 2 38.2
Cc1ccc(S(=O)(=O)N(C)C[C@H]2OCCCC[C@H](C)Oc3ccc(NC(=O)Nc4ccccc4)cc3C(=O)N([C@H](C)CO)C[C@H]2C)cc1	T cruzi growth-1 inconclusive, Pf Dd2 inh -88 (no result: IDH1 mut inh) | T cruzi growth-2 111 | T cruzi growth-3 inactive | 3T3 cytotox inactive | 3T3 cytotox 2 inactive
CC(C)C#Cc1ccc2c(c1)O[C@@H](CN(C)C(=O)c1ccccc1)[C@H](C)CN([C@H](C)CO)S2(=O)=O	T cruzi growth-1 99 | T cruzi growth-2 104 | T cruzi growth-3 inactive | 3T3 cytotox 46 | 3T3 cytotox 2 39
C[C@@H]1CCCCO[C@@H](CN(C)Cc2ccc3c(c2)OCO3)[C@@H](C)CN([C@H](C)CO)C(=O)c2cc(NC(=O)Nc3ccc(C(F)(F)F)cc3)ccc2O1	T cruzi growth-1 127 (no result: IDH1 mut inh) | T cruzi growth-2 inactive | T cruzi growth-3 110 | 3T3 cytotox inactive | 3T3 cytotox 2 inactive
Cc1ccccc1S(=O)(=O)N1CCCCN2[C@H](C1)[C@H](c1ccc(C#CCN(C)C)cc1)[C@@H]2CO	T cruzi growth-1 98 (no result: IDH1 mut inh) | T cruzi growth-2 110 | T cruzi growth-3 inactive | 3T3 cytotox inactive | 3T3 cytotox 2 83
Cc1ccc(S(=O)(=O)N(C)C[C@H]2Oc3cc(-c4cccc(F)c4)ccc3S(=O)(=O)N([C@H](C)CO)C[C@@H]2C)cc1	T cruzi growth-1 126 | T cruzi growth-2 105 | T cruzi growth-3 inactive | 3T3 cytotox 36 | 3T3 cytotox 2 inactive
CCC(=O)NC[C@@H]1[C@@H](c2ccc(C3=CCCC3)cc2)[C@H](CO)N1C(C)=O	none (no result: IDH1 mut inh)
CCCC#Cc1ccc2c(c1)O[C@H](CN(C)C(=O)CC1CC1)[C@@H](C)CN([C@H](C)CO)S2(=O)=O	T cruzi growth-1 101.4 | T cruzi growth-2 107.7 | T cruzi growth-3 inactive | 3T3 cytotox inactive | 3T3 cytotox 2 inactive
COc1ccc(S(=O)(=O)N(C)CC(=O)Nc2ccc(C(N)=O)cc2)cc1C	none (no result: KDM4C inh, T cruzi growth-1, Pf Dd2 inh)
CCCC#Cc1ccc([C@H]2[C@@H](C#N)N(C(=O)C3CC3)[C@H]2CO)cc1	T cruzi growth-1 inconclusive (no result: IDH1 mut inh) | T cruzi growth-2 inconclusive | T cruzi growth-3 inconclusive | 3T3 cytotox inactive | 3T3 cytotox 2 41.2
